Assay outcomes as filed in PubChem.
TRPC6 inhibitor: mouse TRPC6 channel inhibition; B-score at 10 µM; AID 2553; hit rate 1.1% among 310,000; HEK293-TRPC6, membrane potential dye, ACh-evoked depolarization; stronger effect = lower value; Q61143;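 active = B-score under library mean minus 3 SD, initial fluorescence not abnormally high, positive integrated signal ratio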;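 note: B-score derived from integrated fluorescence ratio over the kinetic read; more negative B-score means stronger inhibition of depolarization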
TRPC4 PAM: TRPC4 (mouse) allosteric potentiation; HEK293 TRPC4beta/mu-opioid, DAMGO EC20, Fluo-4 Ca2+ flux; stronger effect = higher value; B-score at 10 µM; hit rate 0.42% among 310,000; Q9QUQ5; AID 2227;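 active = B-score of calcium response area above 5 SD of library B-scores, with initial fluorescence ratio within 5 SD of library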;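 note: B-score of integrated fluorescence ratio over time as area under calcium response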
Target sequence (Q9QUQ5 whole entry, looked up): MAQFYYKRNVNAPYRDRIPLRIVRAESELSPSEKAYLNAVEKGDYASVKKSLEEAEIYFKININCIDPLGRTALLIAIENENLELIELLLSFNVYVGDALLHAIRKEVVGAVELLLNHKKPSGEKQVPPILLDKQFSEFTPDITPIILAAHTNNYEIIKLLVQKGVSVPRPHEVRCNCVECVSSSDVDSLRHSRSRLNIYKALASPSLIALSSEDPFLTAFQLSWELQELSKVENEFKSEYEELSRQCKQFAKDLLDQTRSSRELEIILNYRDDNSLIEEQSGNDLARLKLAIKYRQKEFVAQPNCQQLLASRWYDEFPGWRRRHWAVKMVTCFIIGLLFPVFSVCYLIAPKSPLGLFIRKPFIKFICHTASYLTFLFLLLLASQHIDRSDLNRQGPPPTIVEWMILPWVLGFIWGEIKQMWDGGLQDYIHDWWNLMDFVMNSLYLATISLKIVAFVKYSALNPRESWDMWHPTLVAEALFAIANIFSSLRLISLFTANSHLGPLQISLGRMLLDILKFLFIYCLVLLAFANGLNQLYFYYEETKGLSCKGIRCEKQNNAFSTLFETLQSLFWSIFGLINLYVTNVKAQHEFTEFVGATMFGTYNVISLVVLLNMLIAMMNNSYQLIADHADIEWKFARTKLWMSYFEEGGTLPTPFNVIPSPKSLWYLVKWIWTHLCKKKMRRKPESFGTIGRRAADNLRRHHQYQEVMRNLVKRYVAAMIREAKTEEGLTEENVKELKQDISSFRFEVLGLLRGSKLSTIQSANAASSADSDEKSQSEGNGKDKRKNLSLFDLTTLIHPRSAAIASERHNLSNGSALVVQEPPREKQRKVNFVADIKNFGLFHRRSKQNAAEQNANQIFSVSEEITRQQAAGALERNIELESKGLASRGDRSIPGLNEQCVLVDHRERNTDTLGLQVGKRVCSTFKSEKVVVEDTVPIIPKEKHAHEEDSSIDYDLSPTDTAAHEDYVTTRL
TRPC4 act: opens the mouse TRPC4 cation channel. HEK293 TRPC4beta/mu-opioid, Fluo4 calcium fluorescence; stronger effect = higher value. Q9QUQ5. hit rate 0.49% among 310,000. B-score at 10 µM;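 active = B-score above 5 SD of library B-scores, and initial fluorescence ratio not above library mean plus 5 SD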;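 note: positive B-score marks a calcium rise read as TRPC4 activation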
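Assay system: HEK293 cells stably co-expressing mouse TRPC4beta and mu-opioid receptor / Timing: Fluo4 dye loading 45 min at room temperature, 110 s recording / Signal: Fluo4 calcium-sensitive dye fluorescence, kinetic, 1 Hz baseline / Read-out: integrated baseline-normalised fluorescence ratio, converted to per-well B score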
TRPC4 inh: inhibitors of mouse TRPC4 channel; HEK293 TRPC4beta/mu-opioid, DAMGO-evoked Fluo4 calcium flux; stronger effect = lower value; B-score at 10 µM; hit rate 0.39% among 300,000; AID 2247;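 active = B-score over 3 SD under the library average, no early fluorescence shift, positive overall ratio signal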
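Assay system: Stable TRPC4beta/mu-opioid receptor HEK293 cells | Reagent: DAMGO in two steps, submaximal then maximal | Compound dosing: Single concentration per test compound | Signal: Fluo4 Ca2+ flux fluorescence | Evaluation: Per-well B score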
TRPC6 activator: activators of mouse TRPC6 channel | Q61143 | HEK293-TRPC6 membrane potential dye fluorescence; stronger effect = higher value | B-score at 10 µM | hit rate 0.13% among 310,000 | AID 2550;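 active = B-score of the integrated fluorescence ratio above library mean plus 3 SD, and starting fluorescence ratio within library mean plus 5 SD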;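 note: higher score means more depolarization so channel activation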
Kir21 block: Kir2.1 (mouse) channel inhibition; HEK293-Kir2.1, FluxOR thallium flux fluorescence; stronger effect = lower value; hit rate 0.85% among 310,000; P35561; B-score at 10 µM;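 active = fluorescence ratio B-score at or below minus 3 SD of library scores, with starting-brightness B-score within 2 SD, cut at about -4.2 in these data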;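 note: channel flux triggered by added potassium and thallium sulfate stimulus; B-score of peak minus minimum fluorescence over baseline after thallium stimulus; more negative B-score means stronger Kir2.1 block with less thallium influx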
Active calls of the source: *; i = inactive; . = not tested or not shown. Shown are actives, neighbours in structure and some others; about 2.9% of the full set was active somewhere.

SMILES	TRPC6 inhibitor	TRPC4 PAM	TRPC4 act	TRPC4 inh	TRPC6 activator	Kir21 block
COc1cc(CNC2CCCC2)c(Br)cc1OC1CCCC1	i	i	i	-7*	i	-0.24
COc1ccc(C(OCC(O)CNCCc2ccccc2)c2ccc(OC)cc2)cc1 (stereo not given)	i	i	i	i	i	-6.66*
Cc1c(Cc2ccccc2)c(=O)oc2cc(O)cc(O)c12	i	i	i	i	i	-5.28*
Cc1ccc(C(=O)Nc2cccnc2Oc2ccc(Cl)cc2)cc1	i	i	i	i	i	-1.41
CCCCNCc1cc(Cl)c(OCCC)c(OCC)c1	i	i	i	-7*	i	-3.36
CN(C)S(=O)(=O)c1cccc(NC(=O)C2Cc3ccccc3CN2C(=O)c2ccco2)c1 (stereo not given)	i	i	i	i	i	0.63
CCN(CC)S(=O)(=O)c1cc(C(=O)OCC(=O)NC(=O)c2cccn2C)ccc1C	i	i	i	i	i	0.64
COc1cc(CNC2CCCCCCC2)cc(Cl)c1OCC(N)=O	i	i	i	i	i	-0.99
Cc1ccc(C(=O)N[C@@H](Cc2ccccc2)C(=O)N2CCC3(CC2)NCCc2[nH]cnc23)cc1C	i	i	i	i	i	0.09
CCc1ccc2c(CN3CCN(Cc4ccccc4)CC3)cc(=O)oc2c1	i	i	i	i	i	-5.19*
CCOC(=O)C1(Cc2cccc(F)c2)CCN(Cc2c(C)nn(CC)c2C)CC1	i	i	i	-6*	i	-1.37
O=C1/C(=C\c2cccc(O)c2O)SC(=S)N1Cc1ccccc1	i	i	i	i	i	0.02
COc1cc(CNC2CCCC2)cc(Cl)c1OCc1ccccc1Cl	i	i	i	i	i	-9.32*
CC(C)CN(CC(C)C)C(=O)Cc1coc2ccc3ccccc3c12	i	i	i	i	i	-5.85*
Cc1ccc(C)c2c1cc(C)c1nnc(SCC(=O)Nc3nc4c(s3)CCCC4)n12	i	i	i	i	i	-0.03
CC(=O)C1CCN(Cc2ccccc2)CC1	i	i	i	i	i	0
COC(=O)c1cccc2c1-c1ccccc1/C2=N/O	i	i	i	-7*	i	0.54
Cc1cc(/C=C2/C(=O)N(C)C(=S)N2C)ccc1N1CCCC1	i	i	i	i	i	5.61e-16
CCN(CC)CCN(CC(=O)N(C1CCCCC1)C1CCCCC1)C(=O)c1ccco1	i	i	i	i	i	-4.38*
O=C(Cc1cn(Cc2cccc(Cl)c2)c2ccccc12)N1CCCC1	i	16*	i	i	i	-5.24*
CCc1noc(C)c1C(=O)N1CCCSC1=Nc1ccccc1Cl	i	i	i	i	i	-0.83
C=CCN(C(=O)Cn1nnc2ccccc21)C(C(=O)NCCOC)c1ccc(OC)cc1OC (stereo not given)	i	i	i	i	i	0.42
COc1ccc(C(=O)NCCCc2nc3ccccc3n2Cc2ccccc2C)cc1OC	i	i	i	i	i	-0.14
Cc1oc(-c2ccccc2F)nc1CS(=O)(=O)CC(=O)NCCCN1CCN(C)CC1	i	i	i	i	i	2.64
C/C(=N\N=C(N)N)c1cc(Cl)ccc1Cl	i	i	i	i	i	-5.75*
SMILES	TRPC6 inhibitor	TRPC4 PAM	TRPC4 act	TRPC4 inh	TRPC6 activator	Kir21 block
CN1CCN(c2ccc(NC(=O)c3ccc(-c4cccc([N+](=O)[O-])c4)o3)cc2)CC1	i	i	167*	i	i	0.01
CN(C)C(CNC(C(=O)Nc1ccc([N+](=O)[O-])cc1Br)c1ccccc1)c1ccccc1 (stereo not given)	i	i	74*	i	i	0.58
CCCCNCC#CCOc1cc(C)ccc1C(C)C	i	i	i	i	i	-4.69*
CCOC(=O)C1=C(Cc2ccc(C)cc2)C(=O)c2ccccc2C1=O	i	i	i	i	12.8*	-0.29
c1ccc2c(OCCCCN3CCOCC3)cccc2c1	i	i	i	i	i	-0.16
O=C(Cn1cnc(S(=O)(=O)N2CCCCC2)c1)NCc1ccco1	i	i	i	i	i	1.09
COc1ccccc1CNC(=O)C12CC3CC(CC(C3)C1)C2	i	i	i	i	i	1.07
CCN1CC2=C(OC(N)=C(C#N)C2c2cccs2)/C(=C/c2cccs2)C1 (stereo not given)	i	12*	i	i	i	1.23
CCCCN(CC)CCCNC(=S)Nc1ccc2nc3n(c(=O)c2c1)CCCCC3	i	10*	i	i	i	1.85
CC(C)(C)c1ccc(C(=O)NCC(=O)N/N=C/c2ccccc2OCC(=O)O)cc1	i	i	i	i	i	-0.08
COc1ccccc1OCC(=O)/C=C1/N(C)c2ccccc2C1(C)C	i	i	i	i	i	-1.99
O=S(=O)(NCC1(N2CCOCC2)CCCCC1)c1ccccc1Cl	i	i	i	i	i	-1.97
CCCn1nnc(NC(=S)NC(=O)/C=C/c2ccco2)n1	i	i	i	i	i	0.05
CC(C)[C@H](NC(=O)OC(C)(C)C)c1nnc(S(=O)(=O)Cc2c(F)cccc2Cl)o1	i	i	i	i	i	-4.36*
O=C(CNC(=O)C1CCCCC1)NCc1ccco1	i	i	i	i	i	0.5
CCOC(=O)C1(CCCc2ccccc2)CCN(Cc2nccn2CC)CC1	i	i	i	i	i	-2.94
CCOC(=O)C1CCN(C(=O)/C=C/c2ccc3c(c2)OCO3)CC1	i	i	i	i	i	0.5
COC(=O)C1CCN(C(=O)COC(=O)c2oc3ccc(OC)cc3c2C)CC1	i	i	i	i	i	0.42
CC(C)CC(NS(=O)(=O)OCC(Cl)(Cl)Cl)c1ccccc1 (stereo not given)	i	i	i	.	i	0.29
N#CCCN(C(=O)Nc1ccc(Cl)cc1)c1ccccc1	i	i	i	i	i	-0.26
CCOC(=O)c1sc2nc3c(SCC(=O)O)cc(C(=O)c4cc(F)ccc4O)cn3c(=O)c2c1C	i	i	i	i	i	1.46
